Experimental data from ChEMBL document CHEMBL5303300, “EUbOPEN Chemogenomics Library - Multiplex” (2023).
“And” between values parts separate entries of the source, which are not always exact repeats. Equal values may be shown once.

Tested on: HEK-293T
Assay: Multiplex assay against HEK293T
Assay type: toxicity, cell-based
Settings: human, number of replicates 2
Method in brief: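 Cells were classed with CellPathfinder machine-learning gating, first as Hoechst high-intensity objects or normal cells, then (normal cells) as healthy, pyknosed or fragmented nuclei, and finally (pyknosed cells) as mitotic or apoptotic. Staining of live cells at seeding used Hoechst33342, BioTracker Green Microtubule Cytoskeleton Dye, MitoTracker Red and Annexin V Alexa Fluor 680, with imaging on a CQ1 microscope at 37°C and 5% CO2 after compound addition. Tubulin, mitochondrial-mass and membrane-permeability phenotypes are per cents of healthy-nucleus cells.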

[1] = 12 h, 1 µM, compound concentration 1 uM
[2] = 12 h, 10 µM, compound concentration 10 uM
[3] = 24 h, 1 µM, compound concentration 1 uM
[4] = 24 h, 10 µM, compound concentration 10 uM
[5] = 48 h, 1 µM, compound concentration 1 uM
[6] = 48 h, 10 µM, compound concentration 10 uM

COc1nc2ccc([C@@](O)(c3ccc(Cl)cc3)c3cncn3C)cc2c(Cl)c1Cc1ccc(-n2cccn2)cc1 [JNJ-53721590]
Population Apoptotic (%) [1]: 43% and 52%
Population Fragmented Nuclei (%) [1]: 4% and 2%
Population Healthy Nuclei (%) [1]: 81%
Population Hoechst High Intensity Objects (%) [1]: 7%
Population Membrane Permeable-Phenotype (%) [1]: 4% and 5%
Population Mitochondria Different-Phenotype (%) [1]: 26%
Population Mitotic Cells (%) [1]: 56% and 47%
Population Normal (%) [1]: 92%
Population Pyknosed Nuclei (%) [1]: 13% and 15%
Population Tubulin-Different-Phenotype (%) [1]: 74% and 70%
Total Cell Count [1]: 675 and 403
Population Apoptotic (%) [2]: 41% and 64%
Population Fragmented Nuclei (%) [2]: 2%
Population Healthy Nuclei (%) [2]: 88%
Population Hoechst High Intensity Objects (%) [2]: 6%
Population Membrane Permeable-Phenotype (%) [2]: 21% and 12%
Population Mitochondria Different-Phenotype (%) [2]: 24%
Population Mitotic Cells (%) [2]: 58% and 35%
Population Normal (%) [2]: 93%
Population Pyknosed Nuclei (%) [2]: 9% and 8%
Population Tubulin-Different-Phenotype (%) [2]: 94%
Total Cell Count [2]: 831 and 720
Population Apoptotic (%) [3]: 42% and 54%
Population Fragmented Nuclei (%) [3]: 6% and 3%
Population Healthy Nuclei (%) [3]: 84% and 87%
Population Hoechst High Intensity Objects (%) [3]: 8% and 7%
Population Membrane Permeable-Phenotype (%) [3]: 4% and 1%
Population Mitochondria Different-Phenotype (%) [3]: 11% and 15%
Population Mitotic Cells (%) [3]: 57% and 45%
Population Normal (%) [3]: 91% and 92%
Population Pyknosed Nuclei (%) [3]: 8%
Population Tubulin-Different-Phenotype (%) [3]: 57% and 53%
Total Cell Count [3]: 1025 and 592
Population Apoptotic (%) [4]: 37% and 57%
Population Fragmented Nuclei (%) [4]: 2% and 1%
Population Healthy Nuclei (%) [4]: 87% and 84%
Population Hoechst High Intensity Objects (%) [4]: 5% and 8%
Population Membrane Permeable-Phenotype (%) [4]: 16% and 11%
Population Mitochondria Different-Phenotype (%) [4]: 19% and 23%
Population Mitotic Cells (%) [4]: 62% and 42%
Population Normal (%) [4]: 94% and 91%
Population Pyknosed Nuclei (%) [4]: 9% and 13%
Population Tubulin-Different-Phenotype (%) [4]: 95% and 96%
Total Cell Count [4]: 856 and 731
Population Apoptotic (%) [5]: 18% and 38%
Population Fragmented Nuclei (%) [5]: 10% and 8%
Population Healthy Nuclei (%) [5]: 86% and 85%
Population Hoechst High Intensity Objects (%) [5]: 8% and 11%
Population Membrane Permeable-Phenotype (%) [5]: 5% and 2%
Population Mitochondria Different-Phenotype (%) [5]: 2% and 7%
Population Mitotic Cells (%) [5]: 81% and 61%
Population Normal (%) [5]: 91% and 88%
Population Pyknosed Nuclei (%) [5]: 3% and 6%
Population Tubulin-Different-Phenotype (%) [5]: 37% and 39%
Total Cell Count [5]: 2031 and 1111
Population Apoptotic (%) [6]: 40% and 52%
Population Fragmented Nuclei (%) [6]: 5% and 6%
Population Healthy Nuclei (%) [6]: 90% and 87%
Population Hoechst High Intensity Objects (%) [6]: 10% and 12%
Population Membrane Permeable-Phenotype (%) [6]: 28% and 21%
Population Mitochondria Different-Phenotype (%) [6]: 3% and 4%
Population Mitotic Cells (%) [6]: 60% and 47%
Population Normal (%) [6]: 89% and 87%
Population Pyknosed Nuclei (%) [6]: 4% and 5%
Population Tubulin-Different-Phenotype (%) [6]: 93% and 95%
Total Cell Count [6]: 993 and 855

CCNc1ccc(-c2nn(-c3ccccc3C)c3c2C(C)Cc2nc(NC(=O)OC)sc2-3)cn1.O=C(O)C(F)(F)F (configuration not stated)
Population Apoptotic (%) [1]: 69% and 60%
Population Fragmented Nuclei (%) [1]: 4% and 5%
Population Healthy Nuclei (%) [1]: 86% and 81%
Population Hoechst High Intensity Objects (%) [1]: 11% and 12%
Population Membrane Permeable-Phenotype (%) [1]: 2%
Population Mitochondria Different-Phenotype (%) [1]: 45% and 38%
Population Mitotic Cells (%) [1]: 30% and 39%
Population Normal (%) [1]: 88% and 87%
Population Pyknosed Nuclei (%) [1]: 8% and 13%
Population Tubulin-Different-Phenotype (%) [1]: 74% and 65%
Total Cell Count [1]: 430 and 487
Population Apoptotic (%) [2]: 73% and 72%
Population Fragmented Nuclei (%) [2]: 3% and 4%
Population Healthy Nuclei (%) [2]: 85% and 79%
Population Hoechst High Intensity Objects (%) [2]: 10%
Population Membrane Permeable-Phenotype (%) [2]: 3%
Population Mitochondria Different-Phenotype (%) [2]: 74% and 79%
Population Mitotic Cells (%) [2]: 26% and 27%
Population Normal (%) [2]: 89%
Population Pyknosed Nuclei (%) [2]: 10% and 16%
Population Tubulin-Different-Phenotype (%) [2]: 94% and 96%
Total Cell Count [2]: 308 and 225
Population Apoptotic (%) [3]: 58% and 82%
Population Fragmented Nuclei (%) [3]: 5%
Population Healthy Nuclei (%) [3]: 82% and 81%
Population Hoechst High Intensity Objects (%) [3]: 26% and 16%
Population Membrane Permeable-Phenotype (%) [3]: 0%
Population Mitochondria Different-Phenotype (%) [3]: 44% and 63%
Population Mitotic Cells (%) [3]: 41% and 17%
Population Normal (%) [3]: 73% and 83%
Population Pyknosed Nuclei (%) [3]: 11% and 12%
Population Tubulin-Different-Phenotype (%) [3]: 72% and 85%
Total Cell Count [3]: 409 and 322
Population Apoptotic (%) [4]: 54% and 66%
Population Fragmented Nuclei (%) [4]: 6% and 5%
Population Healthy Nuclei (%) [4]: 76% and 74%
Population Hoechst High Intensity Objects (%) [4]: 13% and 16%
Population Membrane Permeable-Phenotype (%) [4]: 1%
Population Mitochondria Different-Phenotype (%) [4]: 86% and 85%
Population Mitotic Cells (%) [4]: 45% and 33%
Population Normal (%) [4]: 86% and 83%
Population Pyknosed Nuclei (%) [4]: 16% and 19%
Population Tubulin-Different-Phenotype (%) [4]: 89% and 95%
Total Cell Count [4]: 234 and 199
Population Apoptotic (%) [5]: 75% and 85%
Population Fragmented Nuclei (%) [5]: 11%
Population Healthy Nuclei (%) [5]: 69% and 74%
Population Hoechst High Intensity Objects (%) [5]: 28% and 29%
Population Membrane Permeable-Phenotype (%) [5]: 0%
Population Mitochondria Different-Phenotype (%) [5]: 43% and 50%
Population Mitotic Cells (%) [5]: 24% and 14%
Population Normal (%) [5]: 71% and 70%
Population Pyknosed Nuclei (%) [5]: 19% and 14%
Population Tubulin-Different-Phenotype (%) [5]: 75% and 80%
Total Cell Count [5]: 418 and 399
Population Apoptotic (%) [6]: 73% and 66%
Population Fragmented Nuclei (%) [6]: 5% and 3%
Population Healthy Nuclei (%) [6]: 86% and 81%
Population Hoechst High Intensity Objects (%) [6]: 19% and 13%
Population Membrane Permeable-Phenotype (%) [6]: 2% and 1%
Population Mitochondria Different-Phenotype (%) [6]: 83% and 80%
Population Mitotic Cells (%) [6]: 26% and 33%
Population Normal (%) [6]: 80% and 86%
Population Pyknosed Nuclei (%) [6]: 7% and 15%
Population Tubulin-Different-Phenotype (%) [6]: 89% and 93%
Total Cell Count [6]: 239 and 207
